This passage reports Control and Toxicity results from ChEMBL document CHEMBL1131570, “2,5-bis[4-(N-alkylamidino)phenyl]furans as anti-Pneumocystis carinii agents” (J Med Chem, 1998).

Each structure is given as a SMILES string.

Series [1] relates to Rattus norvegicus. Briefly: The cysts/g of lung (% of control ) is calculated at a dose of 10.4 umol/kg/day against Pneumocystis carinii in rats. Type of series: functional. Summed up: (§1)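 Rat *P. carinii* pneumonia model: furan dications given intravenously; lung cysts counted per g of lung tissue and expressed relative to pooled saline-treated control rats.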
Series [2] in a line: Toxicity at a dose of 10.4 umol/kg/day against Pneumocystis carinii in rats. The following applies: rat, in vivo.
The test system of series [3] is Rattus norvegicus. Briefly: The cysts/g of lung (% of control ) is calculated at a dose of 0.5 umol/kg/day against Pneumocystis carinii in rats. Type of series: functional. Summed up:
as §1

Series [4] in a line: Toxicity at a dose of 0.5 umol/kg/day against Pneumocystis carinii in rats. The settings on record: rat, in vivo.
The nature of series [5]: Toxicity at a dose of 10.8 umol/kg/day against Pneumocystis carinii in rats. The following applies: rat, in vivo.
The test system of series [6] is Rattus norvegicus. Briefly: The cysts/g of lung (% of control ) is calculated at a dose of 10.8 umol/kg/day against Pneumocystis carinii in rats. Format: functional. Summed up: as §1
Series [7] can be described thus: Toxicity at a dose of 0.9 umol/kg/day against Pneumocystis carinii in rats. The settings on record: rat, in vivo.
Series [8] is described as follows: Toxicity at a dose of 9.1 umol/kg/day against Pneumocystis carinii in rats. The following applies: rat, in vivo.
Series [9] relates to Rattus norvegicus. Briefly: The cysts/g of lung (% of control ) is calculated at a dose of 0.9 umol/kg/day against Pneumocystis carinii in rats. Type of series: functional. Summed up: as §1
In series [10] the test system is Rattus norvegicus. Briefly: The cysts/g of lung (% of control ) is calculated at a dose of 9.1 umol/kg/day against Pneumocystis carinii in rats. Format: functional. In outline: as §1
Series [11] can be described thus: Toxicity at a dose of 10 umol/kg/day against Pneumocystis carinii in rats. The settings on record: rat, in vivo.
Series [12] deals with Rattus norvegicus. Briefly: The cysts/g of lung (% of control ) is calculated at a dose of 10 umol/kg/day against Pneumocystis carinii in rats. Format: functional. Summed up: as §1
The subject of series [13] is Rattus norvegicus. The series can be described thus: The cysts/g of lung (% of control ) is calculated at a dose of 0.2 umol/kg/day against Pneumocystis carinii in rats. Format: functional. In outline:
as §1

Series [14] is described as follows: Toxicity at a dose of 0.2 umol/kg/day against Pneumocystis carinii in rats. The following applies: rat, in vivo.
For series [15], the system named is Rattus norvegicus. The series can be described thus: The cysts/g of lung (% of control ) is calculated at a dose of 10.6 umol/kg/day against Pneumocystis carinii in rats. Type of series: functional. Summed up: as §1
Series [16] is described as follows: Toxicity at a dose of 10.6 umol/kg/day against Pneumocystis carinii in rats. The following applies: rat, in vivo.
The test system of series [17] is Rattus norvegicus. The series can be described thus: The cysts/g of lung (% of control ) is calculated at a dose of 1.1 umol/kg/day against Pneumocystis carinii in rats. Format: functional. Summed up:
as §1

Series [18] deals with Rattus norvegicus. Briefly: The cysts/g of lung (% of control ) is calculated at a dose of 0.2 umol/kg /day against Pneumocystis carinii in rats. Type of series: functional. In outline:
as §1

A short description of series [19]: Toxicity at a dose of 1.1 umol/kg / day against Pneumocystis carinii in rats. The settings on record: rat, in vivo.
Series [20] relates to Rattus norvegicus. Briefly: The cysts/g of lung (% of control ) is calculated at a dose of 2.2 umol/kg/day against Pneumocystis carinii in rats. Format: functional. In outline: as §1
A short description of series [21]: Toxicity at a dose of 2.2 umol/kg /day against Pneumocystis carinii in rats. The settings on record: rat, in vivo.
For series [22], the system named is Rattus norvegicus. Briefly: The cysts/g of lung (% of control ) is calculated at a dose of 1.9 umol/kg day against Pneumocystis carinii in rats. Format: functional. Summed up:
as §1

Series [23] has as its system Rattus norvegicus. The series can be described thus: The cysts/g of lung (% of control ) is calculated at a dose of 9.4 umol/kg day against Pneumocystis carinii in rats. Format: functional. In outline:
as §1

Series [24] is described as follows: Toxicity at a dose of 1.9 umol/kg day against Pneumocystis carinii in rats. The settings on record: rat, in vivo.
The nature of series [25]: Toxicity at a dose of 0.2 umol/kg day against Pneumocystis carinii in rats. The settings on record: rat, in vivo.
For series [26], the system named is Rattus norvegicus. The series can be described thus: The cysts/g of lung (% of control ) is calculated at a dose of 0.9 umol/kg day against Pneumocystis carinii in rats. Format: functional. Summed up: as §1
Series [27] concerns Rattus norvegicus. The series can be described thus: The cysts/g of lung (% of control ) is calculated at a dose of 0.2 umol/kg day against Pneumocystis carinii in rats. Type of series: functional. Summed up: as §1
Series [28] can be described thus: Toxicity at a dose of 0.9 umol/kg day against Pneumocystis carinii in rats. The settings on record: rat, in vivo.
Series [29] deals with Rattus norvegicus. The series can be described thus: The cysts/g of lung (% of control ) is calculated at a dose of 4.8 umol/kg/day against Pneumocystis carinii in rats. Format: functional. In outline: as §1
A short description of series [30]: Toxicity at 10.4 a dose of umol/kg/day against Pneumocystis carinii in rats. The settings on record: rat, in vivo.
The subject of series [31] is Rattus norvegicus. Briefly: The cysts/g of lung (% of control ) is calculated at a dose of 9.9 umol/kg/day against Pneumocystis carinii in rats. Type of series: functional. In outline:
as §1

Series [32] is described as follows: Toxicity at a dose of 1.0 umol/kg/day against Pneumocystis carinii in rats. The settings on record: rat, in vivo.
Series [33] concerns Rattus norvegicus. Briefly: The cysts/g of lung (% of control ) is calculated at a dose of 1.0 umol/kg/day against Pneumocystis carinii in rats. Format: functional. Summed up:
as §1

The nature of series [34]: Toxicity at a dose of 9.7 umol/kg/day against Pneumocystis carinii in rats;. The following applies: rat, in vivo.
In series [35] the test system is Rattus norvegicus. The series can be described thus: The cysts/g of lung (% of control ) is calculated at a dose of 9.7 umol/kg/day against Pneumocystis carinii in rats. Format: functional. Summed up:
as §1

Series [36] in a line: Toxicity at a dose of 0.03 umol/kg/day against Pneumocystis carinii in rats. The settings on record: rat, in vivo.
A short description of series [37]: Toxicity at a dose of 2.7 umol/kg/day against Pneumocystis carinii in rats. The following applies: rat, in vivo.
Series [38] deals with Rattus norvegicus. Briefly: The cysts/g of lung (% of control ) is calculated at a dose of 0.3 umol/kg /day against Pneumocystis carinii in rats. Format: functional. Summed up:
(§2)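 P. carinii-infected rats dosed intravenously with the furan dication. Cysts were counted per g of lung tissue and expressed as % of the mean count of pooled saline-treated controls (n = 142).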

The test system of series [39] is Rattus norvegicus. Briefly: The cysts/g of lung (% of control ) is calculated at a dose of 0.03 umol/kg /day against Pneumocystis carinii in rats. Type of series: functional. Summed up: as §2
The nature of series [40]: Toxicity at a dose of 0.3 umol/kg/day against Pneumocystis carinii in rats. The following applies: rat, in vivo.
The subject of series [41] is Rattus norvegicus. Briefly: The cysts/g of lung (% of control ) is calculated at a dose of 2.7 umol/kg/day against Pneumocystis carinii in rats. Format: functional. In outline: as §2
The nature of series [42]: Toxicity at a dose of 13.3 umol/kg/day against Pneumocystis carinii in rats. The following applies: rat, in vivo.
The test system of series [43] is Rattus norvegicus. Briefly: The cysts/g of lung (% of control ) is calculated at a dose of 13.3 umol/kg/day against Pneumocystis carinii in rats. Type of series: functional. Summed up:
as §1

The nature of series [44]: Toxicity at a dose of 22.0 umol/kg/day against Pneumocystis carinii in rats;. The settings on record: rat, in vivo.
Series [45] deals with Rattus norvegicus. The series can be described thus: The cysts/g of lung (% of control ) is calculated at a dose of 22.0 umol/kg/day against Pneumocystis carinii in rats. Format: functional. Summed up: as §1

Regarding `N=C(NCCO)c1ccc(-c2ccc(-c3ccc(C(=N)NCCO)cc3)o2)cc1`, in the series on Rattus norvegicus [1], the Control is 0.6%. Moreover, in series [2], the Toxicity stood at 0.
As for `N=C(NCC1CC1)c1ccc(-c2ccc(-c3ccc(C(=N)NCC4CC4)cc3)o2)cc1`, the Control is recorded as 3.25% with Rattus norvegicus [3] and 0.24% with Rattus norvegicus [6]. The Toxicity in [4] and in [5] was 0 throughout.
`N=C(NC1CCCCC1)c1ccc(-c2ccc(-c3ccc(C(=N)NC4CCCCC4)cc3)o2)cc1`: the Toxicity in [7] and in series [8] was 0 throughout. Moreover, the Control is on record as 26.28% in the series with Rattus norvegicus [9] and 0.02% with Rattus norvegicus [10].
Turning to `CC(C)CNC(=N)c1ccc(-c2ccc(-c3ccc(C(=N)NCC(C)C)cc3)o2)cc1`, the Toxicity in series [11] is listed as 0. For the same compound, in the series with Rattus norvegicus [12], the Control is 2.2%.
`CCCNC(=N)c1ccc(-c2ccc(-c3ccc(C(=N)NCCC)cc3)o2)cc1`: the results for the Control with Rattus norvegicus [13] and with Rattus norvegicus [15] were 107.83% and 0.08%, respectively. Further, the Toxicity in series [14] and in series [16] was 0 each time.
Consider `N=C(NCC1CCCCC1)c1ccc(-c2ccc(-c3ccc(C(=N)NCC4CCCCC4)cc3)o2)cc1`, for which the Control in the series with Rattus norvegicus [15] is 43.9%. In series [16], this compound showed a Toxicity of 0.
Turning to `CC(C)NC(=N)c1ccc(-c2ccc(-c3ccc(C(=N)NC(C)C)cc3)o2)cc1`, the Control with Rattus norvegicus [17] was 11.73%; in the series with Rattus norvegicus [18] it was 169%; in the series with Rattus norvegicus [20], 8.41%; in the series on Rattus norvegicus [6], 0.2%. The Toxicity in series [19], in [5], in [14] and in series [21] was 0 in each case.
Take `N=C(NC1CCCC1)c1ccc(-c2ccc(-c3ccc(C(=N)NC4CCCC4)cc3)o2)cc1`: the Control was 0.08% in the series on Rattus norvegicus [22], 0.03% in the series with Rattus norvegicus [23], 0.11% in the series with Rattus norvegicus [26] and 93.5% in the series with Rattus norvegicus [27]. Further, the Toxicity in series [24], in [25] and in series [28] was 0 each time.
Turning to `CCC(CC)NC(=N)c1ccc(-c2ccc(-c3ccc(C(=N)NC(CC)CC)cc3)o2)cc1`, the Control in the series on Rattus norvegicus [29] is 24.43%.
`CC/N=C(\N)c1ccc(-c2ccc(-c3ccc(/C(N)=N/CC)cc3)o2)cc1` came in with a Toxicity in series [30] of 0. In addition, the Control in the series with Rattus norvegicus [1] is on record as 0.05%.
In the case of `N=C(NC1CCC1)c1ccc(-c2ccc(-c3ccc(C(=N)NC4CCC4)cc3)o2)cc1`, the Control with Rattus norvegicus [31] is listed as 0.05%; in the series on Rattus norvegicus [33], 0.67%. Further, the Toxicity in series [32] amounted to 0.
As to `CC(C)CC/N=C(\N)c1ccc(-c2ccc(-c3ccc(/C(N)=N/CCC(C)C)cc3)o2)cc1`, the Toxicity in series [34] is 0. For the same compound, in the series with Rattus norvegicus [35], the Control is on record as 2.38%.
As for `N=C(NC1CC1)c1ccc(-c2ccc(-c3ccc(C(=N)NC4CC4)cc3)o2)cc1`, the Control with Rattus norvegicus [13] was 129%; with Rattus norvegicus [6], 0.03%. In [14], the Toxicity is on record as 0.
With `C/N=C(\N)c1ccc(-c2ccc(-c3ccc(/C(N)=N/C)cc3)o2)cc1`, the Control with Rattus norvegicus [13] was 85.37%; in the series on Rattus norvegicus [15] it was 0.16%. For the same compound, the Toxicity in series [14] is 0.
With `N=C(N)c1ccc(-c2ccc(-c3ccc(C(=N)N)cc3)o2)cc1` [FURAMIDINE], the Toxicity in series [36], in series [37] and in series [40] was 0 in each case. Also, the Control was 5.38% with Rattus norvegicus [38], 21.97% with Rattus norvegicus [39] and 5.65% in the series on Rattus norvegicus [41].
As for `N=C(N)c1ccc(OCCCCCOc2ccc(C(=N)N)cc2)cc1` [PENTAMIDINE], the results for the Toxicity in series [42] and in series [44] were 0 and “Local toxicity”, respectively. Further, the Control in the series on Rattus norvegicus [43] is reported as 0.61%; in the series on Rattus norvegicus [45], 1.46%.
